Our source for the IC50 values is ChEMBL document CHEMBL1147130, “Dihydropyridopyrazinones and dihydropteridinones as corticotropin-releasing factor-1 receptor antagonists: structure-activity relationships and computational modeling” (J Med Chem, 2007).

The structures appear in SMILES notation.

In this test the target is T1, Corticotropin-releasing factor receptor 1 (Rattus norvegicus, UniProt P35353).
T1 sequence (P35353 whole entry): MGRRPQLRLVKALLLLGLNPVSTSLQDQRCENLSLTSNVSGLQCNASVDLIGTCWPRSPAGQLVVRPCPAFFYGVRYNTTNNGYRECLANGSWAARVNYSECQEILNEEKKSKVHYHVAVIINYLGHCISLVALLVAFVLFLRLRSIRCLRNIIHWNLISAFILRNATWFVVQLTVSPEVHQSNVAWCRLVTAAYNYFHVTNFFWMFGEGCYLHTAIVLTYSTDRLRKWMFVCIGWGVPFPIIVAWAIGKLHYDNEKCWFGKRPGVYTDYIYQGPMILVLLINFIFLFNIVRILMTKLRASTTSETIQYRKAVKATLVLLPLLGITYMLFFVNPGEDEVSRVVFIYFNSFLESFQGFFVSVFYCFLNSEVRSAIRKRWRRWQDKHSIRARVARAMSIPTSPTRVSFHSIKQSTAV
The test can be described thus: Displacement of [125I]Tyr-o-CRF from CRF1 receptor in rat frontal cortex homogenates. The class given is tissue-based. A digest of the protocol: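 Bound ligand collected by filtration on PEI-treated glass fiber filters and gamma counted. Nonspecific binding defined with 1 µM DMP696.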
Background: Loss of bound radioactivity is the signal in a displacement assay; it reports binding, not function.
Molecule `CCCCN(CC)c1nc(C)nc2c1NCCN2c1ccc(C#N)cc1C` yielded an IC50 of 102 nM.
Take `CCCCN(CC)c1nc(C)nc2c1NC(=O)CN2c1ccc(C(C)=O)cc1C`: the IC50 is 713 nM. Against the preceding molecule, the IC50 is about 7-fold higher.
With `CCCCN(CC)c1cc(C)nc2c1NCCN2c1ccc(OC)nc1OC` the figure was 2.2 nM; with `CCCCN(CC)c1nc(C)nc2c1NCCN2c1ccc(OC)cc1C`, 11.7 nM; with `CCCCN(CC)c1nc(C)nc2c1NC(=O)CN2c1ccc(OC)cc1C`, 95 nM.
Take `CCCCN(CC)c1cc(C)nc2c1NCCN2c1ccc(OC)cc1C`: the concentration for half-maximal inhibition (IC50) worked out at 4.2 nM. This IC50 is about 23-fold lower than that of the molecule before.
With `CCCCN(CC)c1cc(C)nc2c1NC(=O)CN2c1ccc(C(C)=O)cc1C` the figure was 5.8 nM; with `CCCN(CCOC)c1nc(C)nc2c1NCCN2c1cc(OC)c(OC)cc1C`, 210 nM; with `CCCCN(CC)c1cc(C)nc2c1NC(=O)CN2c1ccc(C#N)cc1C`, 3.3 nM.
`CCCCN(CC)c1nc(C)nc2c1NC(=O)CN2c1ccc(C#N)cc1C` returned a 50% inhibitory concentration (IC50) of 573 nM. This IC50 is about 170-fold higher than that of the molecule before.
`CCCCN(CC)c1nc(C)nc2c1NCCN2c1ccc(C(C)=O)cc1C` had an IC50 of 172 nM.
With `CCCCN(CC)c1cc(C)nc2c1NCCN2c1ccc(C(C)=O)cc1C`, the IC50 stood at 8.2 nM.
`CCCCN(CC)c1nc(C)nc2c1NCCN2c1ccc(OC)nc1OC` came in with a half-maximal inhibitory concentration (IC50) of 9.9 nM.
`CCCCN(CC)c1cc(C)nc2c1NCCN2c1ccc(C#N)cc1C` showed an IC50 of 3.5 nM.
The molecule `CCCCN(CC)c1nc(C)nc2c1NC(=O)CN2c1ccc(OC)nc1OC` came in with an IC50 of 60 nM.
In turn, `CCCN(CCOC)c1cc(C)nc2c1NC(=O)CN2c1cc(OC)c(OC)cc1C` showed an IC50 of 43 nM.
With `CCCN(CCOC)c1cc(C)nc2c1NCCN2c1cc(OC)c(OC)cc1C`, the concentration for half-maximal inhibition (IC50) was determined as 87 nM.

As usually defined, the IC50 is the concentration needed to halve the response being measured.
